{"data": "Measurements pooled from the literature", "read-out": "cell growth or viability", "note": "pEC50, pIC50: −log10 of the molar value."}
{"SMILES": "C=CC(=O)NC1CCN(c2ncc3ncnc(Nc4ccc(Oc5ccc6c(c5)ncn6C)c(C)c4)c3n2)CC1", "cell line": "KNS-62", "quantity": "pEC50", "result": 7.96}
{"SMILES": "C#Cc1nc(C2=C(C)C(O)CC2)cs1 (centres unmarked)", "cell line": "HT-1080", "quantity": "CC50", "result": "960 nM"}
{"SMILES": "[H]/N=C(\\N/C(=N/[H])Nc1ccc(Cl)cc1)NC(C)C", "cell line": "SH-SY5Y", "test": "resazurin", "quantity": "pIC50", "result": "< 4.30"}
{"SMILES": "CC(C)(C)c1cnc(CSc2cnc(NC(=O)C3CCN(CCCCCSc4cccc5c4CN(C4CCC(=O)NC4=O)C5=O)CC3)s2)o1 (centres unmarked)", "cell line": "HuT78", "test": "trypan blue", "setting": "0.25 µM, 48 h", "quantity": "viability", "result": "9.46%"}
{"SMILES": "CCN(CCO)CCCC(C)Nc1ccnc2cc(Cl)ccc12 (centres unmarked)", "cell line": "SH-SY5Y", "test": "resazurin", "quantity": "pIC50", "result": "< 4.30"}
{"SMILES": "COc1cc2c3c(n(CCCNC(C)C)c(=O)c2cc1OC)-c1nc2c(cc1C3=O)OCO2", "cell line": "SK-N-MC", "test": "MTS", "setting": "72 h", "quantity": "pIC50", "result": 6.82}
{"SMILES": "Nc1ccc(/C=C/C(=O)N2CCc3c(oc4c(-c5ccc(F)cc5)cc(-c5ccc(C(=O)N6C[C@@H]7[C@H](C6)C7(F)F)nn5)cc34)C2)cn1", "cell line": "Pan02", "test": "CCK-8", "setting": "72 h", "quantity": "pIC50", "result": 6.52}
{"SMILES": "CC(C)(C)c1cnc(CSc2cnc(NC(=O)C3CCN(CCCCCCCCSc4cccc5c4CN(C4CCC(=O)NC4=O)C5=O)CC3)s2)o1 (centres unmarked)", "cell line": "HuT78", "test": "trypan blue", "setting": "0.25 µM, 48 h", "quantity": "viability", "result": "22.4%"}
{"SMILES": "Nc1ccc(/C=C/C(=O)N2CCc3c(oc4c(-c5ccc(F)cc5)cc(-c5ccc(C(=O)N6CCC(F)(F)CC6)nn5)cc34)C2)cn1", "cell line": "Pan02", "test": "CCK-8", "setting": "72 h", "quantity": "pIC50", "result": 6.60}
{"SMILES": "CCNCCCn1c2c(c3cc(OC)c(OC)cc3c1=O)C(=O)c1cc3c(nc1-2)OCO3", "cell line": "SK-N-MC", "test": "MTS", "setting": "72 h", "quantity": "pIC50", "result": 6.86}
{"SMILES": "CCN(CC)Cc1cc(Nc2ccnc3cc(Cl)ccc23)ccc1O", "cell line": "SH-SY5Y", "test": "resazurin", "quantity": "pIC50", "result": 4.77}
{"SMILES": "CC(C)c1ccccc1[C@@H]1CCCN1C1CC2(CCN(c3ccc(C(=O)NS(=O)(=O)c4ccc(NC[C@H]5CC[C@](C)(O)CC5)c([N+](=O)[O-])c4)c(Oc4cnc5[nH]ccc5c4)c3)CC2)C1", "cell line": "MM.1R", "test": "ATP luminescence", "setting": "48 h", "quantity": "pIC50", "result": 5.13}
{"SMILES": "COc1cc2c3c(n(CCCn4ccnc4)c(=O)c2cc1OC)-c1nc2c(cc1C3=O)OCO2", "cell line": "SK-N-MC", "test": "MTS", "setting": "72 h", "quantity": "pIC50", "result": 6.77}
{"SMILES": "CCN(CC)CCCC(C)Nc1ccnc2cc(Cl)ccc12 (centres unmarked)", "cell line": "SH-SY5Y", "test": "resazurin", "quantity": "pIC50", "result": 4.36}
